Experimental findings from ChEMBL document CHEMBL4130442, “Design, synthesis and structure-activity relationship studies of a focused library of pyrimidine moiety with anti-proliferative and anti-metastasis activities in triple negative breast cancer” (Eur J Med Chem, 2017) are described below.

Data set [1] deals with MDA-MB-231. The data set can be described thus: Effect on total Akt protein level in human MDA-MB-231 cells at 5 uM incubated for 24 hrs by Western blot relative to untreated control. The following applies: mda-mb-231, 24 h. It counts as ADME, cell-based. Summed up: (§1)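 MDA-MB-231 cells were exposed for 24 h. Adherent and floating cells were pooled and lysed for 1 h at 4 °C in 50 mM Hepes pH 7.4 with 1% Triton X-100, orthovanadate, NaF, EDTA, PMSF, aprotinin and leupeptin. After 12,000 rpm clearing, equal protein was run on 10-15% SDS-PAGE and blotted to PVDF. Detection used HRP-ECL, with β-actin as loading control and densitometric quantification.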
On the technique in general: Immunoblotting shows a protein as a band on a membrane.

The next data set deals with MDA-MB-436. The data set is described as follows: Antiproliferative activity against human MDA-MB-436 cells incubated for 24 hrs by MTT assay. Type of data set: functional, cell-based. The following applies: MDA-MB-436, 24 h.
The subject of data set [2] is MDA-MB-231. The data set can be described thus: Induction of autophagy in human MDA-MB-231 cells assessed as change in Beclin-1 protein level at 10 uM incubated for 24 hrs by Western blot method relative to untreated control. Type of data set: functional. A digest of the protocol: as §1
Data set [3] concerns MDA-MB-231. The data set can be described thus: Induction of autophagy in human MDA-MB-231 cells assessed as change in Beclin-1 protein level at 2.5 uM incubated for 24 hrs in presence of PDGFRbeta siRNA by Western blot method relative to untreated control. It counts as functional. A digest of the protocol:
as §1

For data set [4], the system named is MDA-MB-231. The data set is described as follows: Effect on total ULK1 protein level in human MDA-MB-231 cells at 10 uM incubated for 24 hrs by Western blot relative to untreated control. Type of data set: ADME, cell-based. The following applies: mda-mb-231, 24 h. Summed up: as §1
The subject of data set [5] is MDA-MB-231. The data set can be described thus: Induction of autophagy in human MDA-MB-231 cells assessed as change in Beclin-1 protein level at 2.5 uM incubated for 24 hrs in absence of PDGFRbeta siRNA by Western blot method relative to untreated control. It counts as functional. A digest of the protocol:
as §1

In data set [6] the test system is MDA-MB-231. The data set is described as follows: Effect on total mTOR protein level in human MDA-MB-231 cells at 5 uM incubated for 24 hrs by Western blot relative to untreated control. Type of data set: ADME, cell-based. The following applies: mda-mb-231, 24 h. Summed up:
as §1

Data set [7] deals with MDA-MB-231. The data set is described as follows: Antiproliferative activity against human MDA-MB-231 cells incubated for 48 hrs by MTT assay. Type of data set: functional, cell-based. The following applies: MDA-MB-231, 48 h. Summed up: (§2)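 MDA-MB-231 cells grown in DMEM with 10% FBS under 5% CO2 were seeded at 5×10^4 cells/ml. After 24 h, a concentration series was added for 24, 48 or 72 h and viability was read by MTT. IC50 is mean ± SD of triplicates.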
In general terms: Tetrazolium dyes change colour on reduction, which living cells bring about.

Data set [8] addresses T1, Platelet-derived growth factor receptor beta (Homo sapiens, UniProt P09619). The data set is described as follows: Inhibition of PDGFRbeta in human MDA-MB-231 cells assessed as ULK Ser555 phosphorylation level at 5 uM incubated for 24 hrs by Western blot relative to untreated control. Type of data set: cell-based. Summed up: (§3)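 Cells were treated 24 h at several concentrations. Pooled adherent and floating cells were lysed in Hepes 50 mM pH 7.4 / 1% Triton X-100 buffer with vanadate, NaF, EDTA, PMSF, aprotinin and leupeptin. Equal protein was run on 10-15% SDS-PAGE and blotted to PVDF. PDGFR-β-AKT-ULK1 pathway phospho-proteins were probed and detected by ECL, with β-actin as loading control.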

Data set [9] has as its target T1, Platelet-derived growth factor receptor beta. The data set can be described thus: Inhibition of PDGFRbeta in human MDA-MB-231 cells assessed as Akt Ser473 phosphorylation level at 2.5 uM incubated for 24 hrs by Western blot relative to untreated control. It counts as cell-based. A digest of the protocol:
as §3

For data set [10], the system named is MDA-MB-231. The data set is described as follows: Effect on total Ras protein level in human MDA-MB-231 cells at 2.5 uM incubated for 24 hrs in presence of PDGFRbeta siRNA by Western blot relative to untreated control. Type of data set: cell-based. The following applies: mda-mb-231, 24 h.
Data set [11] relates to MDA-MB-231. The data set is described as follows: Induction of autophagy in human MDA-MB-231 cells assessed as change in p62 protein level at 5 uM incubated for 24 hrs by Western blot method relative to untreated control. Type of data set: functional. Summed up: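 Cells grown in DMEM with 10% FBS under 5% CO2 and treated 24 h across a range of concentrations. Adherent and floating cells were pooled and lysed in Hepes 50 mM pH 7.4 / 1% Triton X-100 buffer with phosphatase and protease inhibitors, 4 °C for 1 h. Equal protein was run on 10-15% SDS-PAGE, blotted to PVDF, probed with Beclin-1, p62 and LC3 antibodies and detected by ECL.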

The subject of data set [12] is MDA-MB-231. The data set is described as follows: Effect on total PDGFRbeta protein level in human MDA-MB-231 cells at 5 uM incubated for 24 hrs by Western blot relative to untreated control. It counts as ADME, cell-based. The following applies: mda-mb-231, 24 h. Summed up:
as §1

Data set [13] addresses T1, Platelet-derived growth factor receptor beta. The data set is described as follows: Inhibition of PDGFRbeta in human MDA-MB-231 cells assessed as PDGFRbeta Tyr740 phosphorylation level at 5 uM incubated for 24 hrs by Western blot relative to untreated control. It counts as cell-based. Summed up:
as §3

For data set [14] the target is unchanged. The data set can be described thus: Inhibition of PDGFRbeta in human MDA-MB-231 cells assessed as C-Raf Ser338 phosphorylation level at 5 uM incubated for 24 hrs in presence of PDGFRbeta siRNA by Western blot relative to untreated control. It counts as cell-based.
Data set [15] has the same target. The data set is described as follows: Inhibition of PDGFRbeta in human MDA-MB-231 cells assessed as ULK Ser555 phosphorylation level at 2.5 uM incubated for 24 hrs in absence of PDGFRbeta siRNA by Western blot relative to untreated control. Type of data set: cell-based. A digest of the protocol: (§4)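 Cells were transfected with control or PDGFR-β siRNA, then treated with 2.5 μM compound for 24 h. PDGFR-β-AKT-ULK1 pathway phospho-proteins were assessed by western blot: lysis in Hepes pH 7.4 / Triton buffer, 10-15% SDS-PAGE, PVDF, ECL detection, β-actin as loading control.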

For data set [16] the target is unchanged. The data set can be described thus: Inhibition of PDGFRbeta in human MDA-MB-231 cells assessed as Akt Thr305 phosphorylation level at 2.5 uM incubated for 24 hrs by Western blot relative to untreated control. Type of data set: cell-based. Summed up:
as §3

Data set [17] has as its system MDA-MB-231. The data set can be described thus: Effect on total Akt protein level in human MDA-MB-231 cells at 2.5 uM incubated for 24 hrs in absence of PDGFRbeta siRNA by Western blot relative to untreated control. It counts as ADME, cell-based. The following applies: mda-mb-231, 24 h. Summed up: as §1
The target in data set [18] is T1, Platelet-derived growth factor receptor beta. The data set is described as follows: Inhibition of PDGFRbeta in human MDA-MB-231 cells assessed as Akt Ser473 phosphorylation level at 2.5 uM incubated for 24 hrs in absence of PDGFRbeta siRNA by Western blot relative to untreated control. Type of data set: cell-based. Summed up:
as §4

Data set [19] has as its system MDA-MB-231. The data set can be described thus: Effect on total c-Raf protein level in human MDA-MB-231 cells at 2.5 uM incubated for 24 hrs in presence of PDGFRbeta siRNA by Western blot relative to untreated control. It counts as cell-based. The following applies: mda-mb-231, 24 h.
In data set [20] the test system is MDA-MB-231. The data set can be described thus: Effect on total MEK1/2 protein level in human MDA-MB-231 cells at 2.5 uM incubated for 24 hrs in presence of PDGFRbeta siRNA by Western blot relative to untreated control. It counts as cell-based. The following applies: mda-mb-231, 24 h.
For data set [21], the system named is MDA-MB-231. The data set is described as follows: Induction of autophagy in human MDA-MB-231 cells co-transfected with GFP-mRFP-LC3 assessed as increase in LC3 puncta aggregation at 2.5 uM by fluorescence micrsocpy. It counts as functional, cell-based. Summed up:
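Cells were transfected with a GFP/mRFP-LC3 plasmid and incubated with 2.5 μM compound. GFP-LC3 puncta were then observed by fluorescence microscopy.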

Data set [22] concerns MDA-MB-231. The data set is described as follows: Antiproliferative activity against human MDA-MB-231 cells incubated for 72 hrs by MTT assay. It counts as functional, cell-based. The following applies: MDA-MB-231, 72 h. A digest of the protocol:
as §2

Data set [23] concerns the target T1, Platelet-derived growth factor receptor beta. The data set can be described thus: Inhibition of PDGFRbeta in human MDA-MB-231 cells assessed as mTOR Ser2448 phosphorylation level at 2.5 uM incubated for 24 hrs in presence of PDGFRbeta siRNA by Western blot relative to untreated control. Type of data set: cell-based. Summed up:
as §4

Active and inactive are the calls of the source. The rule behind the calls is not given here.

T1 sequence (P09619 whole entry): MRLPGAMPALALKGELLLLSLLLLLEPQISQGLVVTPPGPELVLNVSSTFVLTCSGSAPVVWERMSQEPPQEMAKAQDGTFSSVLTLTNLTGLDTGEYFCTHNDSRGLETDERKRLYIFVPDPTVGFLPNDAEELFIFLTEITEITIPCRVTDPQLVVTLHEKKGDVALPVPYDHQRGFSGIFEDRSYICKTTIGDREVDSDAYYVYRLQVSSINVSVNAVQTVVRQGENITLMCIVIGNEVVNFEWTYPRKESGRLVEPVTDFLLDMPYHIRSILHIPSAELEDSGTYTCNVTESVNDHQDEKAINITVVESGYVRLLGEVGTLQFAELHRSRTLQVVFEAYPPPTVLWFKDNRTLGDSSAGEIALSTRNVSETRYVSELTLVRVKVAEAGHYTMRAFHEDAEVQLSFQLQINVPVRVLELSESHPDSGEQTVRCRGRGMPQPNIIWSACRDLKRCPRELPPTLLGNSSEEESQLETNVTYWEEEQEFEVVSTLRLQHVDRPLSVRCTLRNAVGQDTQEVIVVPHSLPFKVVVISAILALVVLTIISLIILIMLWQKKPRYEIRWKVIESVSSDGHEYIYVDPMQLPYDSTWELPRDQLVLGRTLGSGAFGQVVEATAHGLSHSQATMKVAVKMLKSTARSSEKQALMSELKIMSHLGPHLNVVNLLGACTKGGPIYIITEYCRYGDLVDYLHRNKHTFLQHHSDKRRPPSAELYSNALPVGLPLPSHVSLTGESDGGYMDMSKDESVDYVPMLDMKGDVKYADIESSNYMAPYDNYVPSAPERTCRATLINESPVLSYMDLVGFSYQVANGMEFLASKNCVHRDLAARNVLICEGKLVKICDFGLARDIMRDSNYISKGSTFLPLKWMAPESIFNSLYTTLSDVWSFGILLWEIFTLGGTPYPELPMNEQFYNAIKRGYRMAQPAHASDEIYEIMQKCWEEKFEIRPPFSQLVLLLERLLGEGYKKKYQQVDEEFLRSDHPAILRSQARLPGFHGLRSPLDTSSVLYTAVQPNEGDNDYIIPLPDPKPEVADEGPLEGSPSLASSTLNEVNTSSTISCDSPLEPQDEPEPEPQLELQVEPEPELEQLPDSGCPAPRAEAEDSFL

`COc1cccc(Nc2cc(N3CCN(C(=O)Nc4ccc(C(F)(F)F)cc4)CC3)ncn2)c1`: the “fold change (FC)” value in the data set with MDA-MB-231 [1] was found to be 0.84; in the data set with MDA-MB-231 [2] it was 3.2; in the data set on MDA-MB-231 [3], 4.18; in the data set on MDA-MB-231 [4] it was 0.99; with MDA-MB-231 [5], 4.02; with MDA-MB-231 [6], 0.31. Also, the fold change (FC) in [8] was 4.2; in data set [9], 0.45; in the data set on MDA-MB-231 [10] it was 1.2; with MDA-MB-231 [11], 0.43; with MDA-MB-231 [12], 1.1; in data set [13] it was 0.78. Also, the fold change (FC) in data set [14] was 0.78; in data set [15], 3.67; in [16], 0.95; with MDA-MB-231 [17], 0.62; in data set [18], 0.48; with MDA-MB-231 [19], 0.8. Further, the “fold change (FC)” value worked out at 1.05 with MDA-MB-231 [20] and 0.16 in data set [23]. Further, the IC50 (commonly the concentration needed to halve the response being measured) in the data set on MDA-MB-436 stood at 2360 nM; with MDA-MB-231 [7], 680 nM; in the data set on MDA-MB-231 [22], 630 nM. In the data set on MDA-MB-231 [21], the outcome was Active.
